The IC50 is the concentration at which inhibition is half-maximal.

SMILES strings stand for the structures.

Chain of Fibroblast growth factor receptor 1 (P11362 whole entry): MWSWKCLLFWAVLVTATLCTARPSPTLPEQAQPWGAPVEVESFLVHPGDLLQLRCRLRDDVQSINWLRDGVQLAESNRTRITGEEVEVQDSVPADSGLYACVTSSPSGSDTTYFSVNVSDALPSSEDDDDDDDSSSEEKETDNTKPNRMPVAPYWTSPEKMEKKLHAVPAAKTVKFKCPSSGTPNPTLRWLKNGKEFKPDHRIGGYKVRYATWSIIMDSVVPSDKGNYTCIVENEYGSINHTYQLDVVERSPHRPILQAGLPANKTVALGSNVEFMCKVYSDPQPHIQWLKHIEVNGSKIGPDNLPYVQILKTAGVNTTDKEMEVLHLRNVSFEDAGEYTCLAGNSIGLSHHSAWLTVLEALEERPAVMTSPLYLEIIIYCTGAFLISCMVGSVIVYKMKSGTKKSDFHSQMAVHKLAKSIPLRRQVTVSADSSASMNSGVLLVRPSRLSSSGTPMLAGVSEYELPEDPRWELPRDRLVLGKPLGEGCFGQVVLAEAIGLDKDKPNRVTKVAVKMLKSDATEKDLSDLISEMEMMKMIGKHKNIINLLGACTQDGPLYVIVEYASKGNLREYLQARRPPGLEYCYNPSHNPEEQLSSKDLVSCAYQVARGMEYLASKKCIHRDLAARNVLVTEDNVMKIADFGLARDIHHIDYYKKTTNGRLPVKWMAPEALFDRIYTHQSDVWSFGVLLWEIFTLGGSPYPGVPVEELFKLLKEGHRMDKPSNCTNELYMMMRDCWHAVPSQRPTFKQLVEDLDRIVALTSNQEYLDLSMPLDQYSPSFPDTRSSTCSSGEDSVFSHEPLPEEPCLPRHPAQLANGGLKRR
T1 sequence (P06213 28-758 limits assumed): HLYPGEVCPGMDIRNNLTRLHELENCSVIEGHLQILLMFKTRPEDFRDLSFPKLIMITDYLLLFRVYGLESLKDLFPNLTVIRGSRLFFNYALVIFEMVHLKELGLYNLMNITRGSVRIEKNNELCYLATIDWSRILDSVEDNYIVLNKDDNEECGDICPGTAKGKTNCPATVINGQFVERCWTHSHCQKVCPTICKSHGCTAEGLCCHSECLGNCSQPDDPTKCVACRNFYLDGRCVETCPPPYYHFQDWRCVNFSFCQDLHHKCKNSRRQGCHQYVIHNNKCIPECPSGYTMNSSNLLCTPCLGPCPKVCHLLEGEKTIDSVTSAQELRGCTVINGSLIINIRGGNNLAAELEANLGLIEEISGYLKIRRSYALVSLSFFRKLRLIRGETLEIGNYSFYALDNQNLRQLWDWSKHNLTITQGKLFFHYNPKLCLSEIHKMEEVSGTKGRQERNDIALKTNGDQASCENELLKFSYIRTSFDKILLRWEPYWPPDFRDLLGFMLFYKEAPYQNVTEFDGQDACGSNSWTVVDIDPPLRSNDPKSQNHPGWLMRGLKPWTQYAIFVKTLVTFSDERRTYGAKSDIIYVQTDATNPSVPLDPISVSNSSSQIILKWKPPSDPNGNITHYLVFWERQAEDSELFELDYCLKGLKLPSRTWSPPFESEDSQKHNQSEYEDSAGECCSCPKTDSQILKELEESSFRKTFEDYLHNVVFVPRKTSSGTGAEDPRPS
T1 sequence (P06213 763-1382 limits assumed): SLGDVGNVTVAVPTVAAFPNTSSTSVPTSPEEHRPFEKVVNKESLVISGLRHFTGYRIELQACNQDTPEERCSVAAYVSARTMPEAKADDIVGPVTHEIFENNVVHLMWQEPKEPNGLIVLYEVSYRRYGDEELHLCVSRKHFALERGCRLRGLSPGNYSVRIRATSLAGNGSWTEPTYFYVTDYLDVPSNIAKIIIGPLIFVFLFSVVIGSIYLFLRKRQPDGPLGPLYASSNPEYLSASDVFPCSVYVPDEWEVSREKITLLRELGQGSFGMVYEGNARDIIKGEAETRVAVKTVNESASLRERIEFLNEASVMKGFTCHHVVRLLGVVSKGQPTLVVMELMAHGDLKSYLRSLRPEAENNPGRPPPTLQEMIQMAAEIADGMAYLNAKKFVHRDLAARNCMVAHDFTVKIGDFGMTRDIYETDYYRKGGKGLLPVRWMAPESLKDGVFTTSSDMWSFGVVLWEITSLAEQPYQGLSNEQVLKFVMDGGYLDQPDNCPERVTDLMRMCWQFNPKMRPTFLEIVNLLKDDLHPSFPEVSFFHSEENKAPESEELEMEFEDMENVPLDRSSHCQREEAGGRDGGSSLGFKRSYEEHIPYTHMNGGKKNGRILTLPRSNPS
Chain of Proto-oncogene tyrosine-protein kinase Src (P12931 2-536 limits assumed): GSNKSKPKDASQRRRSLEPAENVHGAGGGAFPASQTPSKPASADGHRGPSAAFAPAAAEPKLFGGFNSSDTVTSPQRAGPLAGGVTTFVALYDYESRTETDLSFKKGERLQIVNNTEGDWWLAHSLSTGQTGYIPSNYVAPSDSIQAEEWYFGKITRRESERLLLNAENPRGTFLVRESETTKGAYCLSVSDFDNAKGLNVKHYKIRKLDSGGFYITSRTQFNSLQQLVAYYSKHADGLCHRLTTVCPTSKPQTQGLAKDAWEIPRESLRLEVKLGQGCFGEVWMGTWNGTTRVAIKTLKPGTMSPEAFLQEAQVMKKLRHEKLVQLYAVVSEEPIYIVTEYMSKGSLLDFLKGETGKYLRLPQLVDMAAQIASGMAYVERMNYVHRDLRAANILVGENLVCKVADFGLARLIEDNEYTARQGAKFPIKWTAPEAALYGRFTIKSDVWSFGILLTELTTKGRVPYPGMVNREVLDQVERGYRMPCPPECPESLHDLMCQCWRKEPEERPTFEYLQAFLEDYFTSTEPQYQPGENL

The first experiment concerns the target Proto-oncogene tyrosine-protein kinase Src (Homo sapiens, UniProt P12931). Briefly: Inhibition of SRC.
Settings: not given; call rule not given here
In turn, `COc1cc(/C=C2\SC(=N)NC2=O)ccc1OCCCOc1cc(C)cc(C)c1` returned an IC50 of 10 µM.

A further experiment has as its target T1, Insulin receptor (Homo sapiens, UniProt P06213).
Settings: not given
As for `COc1cc(/C=C2\SC(=N)NC2=O)ccc1OCCCOc1cc(C)cc(C)c1`, the 50% inhibitory concentration (IC50) amounted to 47 µM.

Another experiment addresses Fibroblast growth factor receptor 1 (Homo sapiens, UniProt P11362). Put plainly: Inhibition of FGFR1.
Settings: not given
Regarding `O=C(CC1NC(=O)c2ccccc21)NCc1ccco1` (stereo not given), the half-inhibitory concentration (IC50) entry is reported as “Not Active”.
On to `Cc1ccc2[nH]c(=O)c(-c3nc4ccc(Cl)cn4c3NCC3CCCO3)cc2c1` (stereo not given), for which the IC50 entry is reported as “Not Active”.
On to `COc1ccc2cc(-c3nc4cccc(C)n4c3NC3CCCC3)c(=O)[nH]c2c1`, for which the half-maximal inhibitory concentration (IC50) entry is “Not Active”.
On the same count and under the same terms, the value for `CC(=O)Nc1nc(-c2ccc(Cl)c(Cl)c2)nc2c1c(=O)oc1ccccc12` was “Not Active”.
For the molecule `O=C(CSc1nc2c(c(=O)[nH]1)C1CCCCC1S2)NCc1ccco1` (stereo not given), the half-inhibitory concentration (IC50) entry is “Not Active”.
On the same count and under the same terms, the value for `COc1cc(/C=C2\NC(=S)NC2=O)ccc1OCCCOc1ccccc1Cl` was “Not Active”; that for `CC(C)C(=O)Nc1nc2c(c3c1c(=O)oc1ccccc13)CCCC2` was “Not Active”.
As for `CCc1ccc(OCCCOc2ccc(/C=C3\SC(=O)NC3=O)cc2)cc1`, the IC50 entry is “Not Active”.
For the molecule `COc1cc(/C=C2\NC(=S)NC2=O)ccc1OCCCOc1cccc(C)c1`, the half-maximal inhibitory concentration (IC50) result was “Not Active”.
For the molecule `COc1ccc(-c2nc(=O)c3c4c(sc3[nH]2)CC(C)CC4)cc1OC` (stereo not given), the IC50 result is on record as “Not Active”.
With `COc1cccc(-c2nc(=O)c3c4c(sc3[nH]2)CC(C)CC4)c1` (stereo not given), the IC50 entry is reported as “Not Active”.
On the same count and under the same terms, under `O=C1C(Nc2ccccc2)=CC(c2cccc([N+](=O)[O-])c2)N1c1ccccc1` (stereo not given) stands “Not Active”.
For the molecule `CC(CCc1ccccc1)NC(=O)COC(=O)CC1Sc2ccccc2NC1=O` (stereo not given), the IC50 entry was “Not Active”.
Regarding `C=C1c2ccccc2NC(=O)N1c1cccc(Cl)c1`, the IC50 result is reported as “Not Active”.
Same read-out and setting: the value for `COc1cc(/C=C2\NC(=S)NC2=O)ccc1OCCCOc1ccc(Cl)cc1` was “Not Active”.
Still for that read-out and setting: the value for `COc1cc(C2C=C(Nc3ccccc3)C(=O)N2c2ccccc2)ccc1O` (stereo not given) was “Not Active”; that for `COc1cc(-c2nc(=O)c3c([nH]2)sc2cc(C(F)(F)F)ccc23)ccc1OCC(=O)O` was “Not Active”; that for `CC(=O)Nc1nc(-c2ccc(C(C)(C)C)cc2)nc2c1c(=O)oc1ccccc12` was “Not Active”.
Turning to `COc1ccc2cc(C3(C)NC(=O)N(Cc4ccc(F)cc4Cl)C3=O)ccc2c1` (stereo not given), the half-inhibitory concentration (IC50) entry is reported as “Not Active”.
On to `CCOC(=O)CNc1ccccc1-c1nc2ccccc2[nH]c1=O`, for which the half-inhibitory concentration (IC50) entry was “Not Active”.
As to `Cc1ccc2[nH]c(=O)c3cc(C(=O)N4CCN(c5ccccn5)CC4)sc3c2c1`, the IC50 result was “Not Active”.
Same read-out and setting: the value for `COc1cc(/C=C2\NC(=S)NC2=O)ccc1OCCCOc1cc(C)cc(C)c1` was “Not Active”; that for `O=c1[nH]c2ccc(NCc3cccc(OCc4ccccc4)c3)cc2[nH]1` was “Not Active”.
Consider `O=C(NCc1n[nH]c(=O)c2ccccc12)c1ccc(Br)o1`, for which the IC50 result is “Not Active”.
The same measure, in the same setting: the value for `COc1ccc(-c2nc(NC(C)=O)c3c(=O)oc4ccc(Cl)cc4c3n2)cc1` was “Not Active”.
Regarding `Cc1ccc(SCCNC(=O)COC(=O)Cc2n[nH]c(=O)c3ccccc23)cc1`, the 50% inhibitory concentration (IC50) entry was “Not Active”.
The same measure, in the same setting: under `COc1cc(/C=C2\NC(=S)NC2=O)ccc1OCCCOc1cccc(Cl)c1` stands “Not Active”.
For `C/C(=N\CC1CCCO1)C1C(=O)NC(=O)N(c2ccc(C)cc2)C1=O` (stereo not given), the IC50 entry is “Not Active”.
On the same count and under the same terms, the value for `Cc1ccc(C2(C)NC(=O)N(Cc3ccc(F)cc3)C2=O)cc1` (stereo not given) was “Not Active”.

The same experiment, now with this note: read-out: IC50.
Take `COc1cc(-c2nc3sc4cc(C)ccc4c3c(=O)[nH]2)ccc1OCC(=O)O`: the half-inhibitory concentration (IC50) worked out at 4 µM.
On to `CCc1ccc2c(c1)sc1[nH]c(-c3ccc(OCC(=O)O)c(OC)c3)nc(=O)c12`, for which the IC50 came to 5.5 µM.
Still for that read-out and setting: under `COCc1cc(/C=C2\NC(=S)NC2=O)ccc1OCCCOc1cc(C)cc(C)c1` stands 3300 µM.
Take `COc1cc(-c2nc3sc4c(c3c(=O)[nH]2)CCC(C)C4)ccc1OCC(=O)O` (stereo not given): the IC50 came out at 50 µM.
With `CCOc1cc(/C=C2\NC(=S)NC2=O)ccc1OCCCOc1cc(C)cc(C)c1`, the IC50 came out at 250 µM.
The same measure, in the same setting: the value for `COc1cc(/C=C2\SC(=N)NC2=O)ccc1OCCCOc1cc(C)cc(C)c1` was 23 µM.

The target of a further experiment is Epidermal growth factor receptor (Homo sapiens, UniProt P00533). Put plainly: Inhibition of EGFR.
Chain of Epidermal growth factor receptor (P00533 whole entry): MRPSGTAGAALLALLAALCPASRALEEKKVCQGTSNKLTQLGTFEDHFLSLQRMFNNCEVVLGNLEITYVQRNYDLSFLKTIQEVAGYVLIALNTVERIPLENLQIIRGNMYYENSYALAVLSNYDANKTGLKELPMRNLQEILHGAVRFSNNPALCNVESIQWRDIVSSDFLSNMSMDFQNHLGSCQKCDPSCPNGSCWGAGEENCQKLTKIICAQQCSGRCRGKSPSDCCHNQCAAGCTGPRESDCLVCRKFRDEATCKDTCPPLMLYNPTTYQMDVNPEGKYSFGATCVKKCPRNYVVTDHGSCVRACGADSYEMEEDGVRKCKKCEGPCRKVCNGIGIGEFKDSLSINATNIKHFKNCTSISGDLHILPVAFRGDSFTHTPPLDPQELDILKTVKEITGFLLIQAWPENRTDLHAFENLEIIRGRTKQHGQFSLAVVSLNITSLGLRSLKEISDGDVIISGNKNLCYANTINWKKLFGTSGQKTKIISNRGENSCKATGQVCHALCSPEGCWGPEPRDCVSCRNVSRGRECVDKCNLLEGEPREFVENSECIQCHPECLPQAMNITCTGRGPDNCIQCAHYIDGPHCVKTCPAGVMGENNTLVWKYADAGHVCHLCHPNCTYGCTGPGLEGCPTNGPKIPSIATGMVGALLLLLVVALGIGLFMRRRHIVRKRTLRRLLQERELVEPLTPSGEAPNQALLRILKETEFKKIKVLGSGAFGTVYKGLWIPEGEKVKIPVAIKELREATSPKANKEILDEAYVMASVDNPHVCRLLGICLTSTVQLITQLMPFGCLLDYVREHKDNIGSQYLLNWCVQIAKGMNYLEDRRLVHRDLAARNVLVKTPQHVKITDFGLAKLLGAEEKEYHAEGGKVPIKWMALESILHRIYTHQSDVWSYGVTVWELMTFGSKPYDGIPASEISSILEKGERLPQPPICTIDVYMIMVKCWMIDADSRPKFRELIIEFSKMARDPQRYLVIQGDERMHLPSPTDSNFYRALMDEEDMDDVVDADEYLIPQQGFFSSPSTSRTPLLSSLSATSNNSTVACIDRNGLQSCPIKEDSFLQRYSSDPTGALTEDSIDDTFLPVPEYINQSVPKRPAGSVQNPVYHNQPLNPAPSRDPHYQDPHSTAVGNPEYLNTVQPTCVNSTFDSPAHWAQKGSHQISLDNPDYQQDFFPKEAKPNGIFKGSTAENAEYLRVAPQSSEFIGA
Settings: not given
The gist of the method: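 Commercially sourced EGFR enzyme was tested in an AlphaScreen format. Kinase, biotinylated peptide, ATP and inhibitor were combined across 10 wells, typically 0.01 µM to 250 µM inhibitor. Phosphorylation ran for 30 min and was stopped with EDTA. Phosphopeptide was detected with anti-phosphotyrosine acceptor beads and streptavidin donor beads.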
Turning to `COc1cc(-c2nc(=O)c3c([nH]2)sc2ccc(C)cc23)ccc1OCC(=O)O`, the half-inhibitory concentration (IC50) stood at 2.4 µM.
With `COc1cc(/C=C2\SC(=N)NC2=O)ccc1OCCCOc1cc(C)cc(C)c1`, the concentration for half-maximal inhibition (IC50) amounted to 56 µM.

The target in another experiment is T1, Insulin receptor.
Settings: not given
The source holds these as a separate data set.
Take `COc1cc(-c2nc(=O)c3c([nH]2)sc2ccc(C)cc23)ccc1OCC(=O)O`: the IC50 entry is “Not Active”.

The values above are taken from ChEMBL document CHEMBL1156931, “Discovery of novel fibroblast growth factor receptor 1 kinase inhibitors by structure-based virtual screening” (J Med Chem, 2010).
